Laboratory results from ChEMBL document CHEMBL1132142, “Extension of the polyanionic cosalane pharmacophore as a strategy for increasing anti-HIV potency” (J Med Chem, 1999).

Key:
MT4 [1] = experiment: The compound was evaluated for cytotoxicity in MT-4 cells; assay type: functional, Homo sapiens
How it was run: (§1)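 Uninfected cells (CEM-SS or MT-4, per line) were incubated with the drug in a microtiter XTT assay. Viability was expressed as percent of the uninfected drug-free control. CC50 is the concentration causing 50% cell death. Triplicates were run per plate on two sister plates, and the two plate values were averaged.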

MT4 [2] = experiment: The compound was evaluated for inhibition of cytopathic effect of HIV-2ROD in MT-4 cells; assay type: functional, cell-based, Homo sapiens
MT4 [3] = experiment: The compound was evaluated for inhibition of cytopathic effect of HIV-1 IIIB in MT-4 cells; assay type: functional, cell-based, Homo sapiens
CEM-SS [4] = experiment: The compound was evaluated for inhibition of cytopathic effect of HIV-1 RF in CEM-SS cells; assay type: functional, cell-based, Homo sapiens
How it was run: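 XTT-based microtiter cytoprotection assay measuring protection from HIV-1-induced cytopathic effect, read as percent of the uninfected drug-free control. EC50 is the concentration giving 50% protection in infected cultures. Results were confirmed by cell-free supernatant reverse transcriptase and p24 levels. Each plate was run in triplicate, and the EC50 values from two sister plates were averaged.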

CEM-SS [5] = experiment: The compound was evaluated for cytotoxicity in CEM-SS cells; assay type: functional, Homo sapiens; how it was run: as §1
CEM-SS [6] = experiment: The compound was evaluated for uM; assay type: functional, cell-based, Homo sapiens
[7] = target: T-cell surface glycoprotein CD4 (Homo sapiens) (UniProt P01730); experiment: Compound was tested for binding of the mAb (leu3a) to the CD4 receptor at 3.2 uM
How it was run: (§2)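 The assay measured Leu3a monoclonal antibody binding to cell-surface CD4 at each listed concentration. Read-out was % positive cells and % inhibition relative to controls, including an isotype mAb.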

[8] = target: T-cell surface glycoprotein CD4 (Homo sapiens) (UniProt P01730); experiment: Compound was tested for binding of the mAb (leu3a) to the CD4 receptor at 81 uM; how it was run: as §2
[9] = target: C-X-C chemokine receptor type 4 (Homo sapiens) (UniProt P61073); experiment: Compound was tested for binding of the mAb (12G5) to the Chemokine receptor type 4 at 3.2 uM
Chain of C-X-C chemokine receptor type 4 (Homo sapiens) (P61073 whole entry, looked up): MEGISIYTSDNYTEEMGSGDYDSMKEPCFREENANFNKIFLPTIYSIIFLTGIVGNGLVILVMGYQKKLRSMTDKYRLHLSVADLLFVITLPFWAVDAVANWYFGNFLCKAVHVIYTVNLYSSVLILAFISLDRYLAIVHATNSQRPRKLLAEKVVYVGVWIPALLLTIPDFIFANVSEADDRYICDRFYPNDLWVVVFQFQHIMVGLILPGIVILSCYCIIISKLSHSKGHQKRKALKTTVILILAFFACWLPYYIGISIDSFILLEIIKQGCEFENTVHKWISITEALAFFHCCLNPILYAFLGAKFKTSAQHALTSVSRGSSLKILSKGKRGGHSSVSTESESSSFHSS

[10] = target: T-cell surface glycoprotein CD4 (Homo sapiens) (UniProt P01730); experiment: Compound was tested for binding of the mAb (leu3a) to the CD4 receptor at 16 uM; how it was run: as §2
[11] = target: T-cell surface glycoprotein CD4 (Homo sapiens) (UniProt P01730); experiment: Compound was tested for binding of the mAb (leu3a) to the CD4 receptor at 18 uM; how it was run: as §2
[12] = target: C-X-C chemokine receptor type 4 (Homo sapiens) (UniProt P61073); experiment: Compound was tested for binding of the mAb (12G5) to the Chemokine receptor type 4 at 0.15 uM
[13] = target: C-X-C chemokine receptor type 4 (Homo sapiens) (UniProt P61073); experiment: Compound was tested for binding of the mAb (12G5) to the Chemokine receptor type 4 at 0.65 uM
[14] = target: C-X-C chemokine receptor type 4 (Homo sapiens) (UniProt P61073); experiment: Compound was tested for binding of the mAb (12G5) to the CXCR4 receptor at 92 uM
[15] = target: T-cell surface glycoprotein CD4 (Homo sapiens) (UniProt P01730); experiment: Compound was tested for binding of the mAb (leu3a) to the CD4 receptor at 92 uM; how it was run: as §2
[16] = target: T-cell surface glycoprotein CD4 (Homo sapiens) (UniProt P01730); experiment: Compound was tested for binding of the mAb (leu3a) to the CD4 receptor at 0.65 uM; how it was run: as §2
[17] = target: T-cell surface glycoprotein CD4 (Homo sapiens) (UniProt P01730); experiment: Compound was tested for binding of the mAb (leu3a) to the CD4 receptor at 0.73 uM; how it was run: as §2
[18] = target: C-X-C chemokine receptor type 4 (Homo sapiens) (UniProt P61073); experiment: Compound was tested for binding of the mAb (12G5) to the Chemokine receptor type 4 at 0.13 uM
[19] = target: C-X-C chemokine receptor type 4 (Homo sapiens) (UniProt P61073); experiment: Compound was tested for binding of the mAb (12G5) to the Chemokine receptor type 4 at 16 uM
[20] = target: C-X-C chemokine receptor type 4 (Homo sapiens) (UniProt P61073); experiment: Compound was tested for binding of the mAb (12G5) to the Chemokine receptor type 4 at 0.73 uM
[21] = target: C-X-C chemokine receptor type 4 (Homo sapiens) (UniProt P61073); experiment: Compound was tested for binding of the mAb (12G5) to the Chemokine receptor type 4 at 18 uM
[22] = target: C-X-C chemokine receptor type 4 (Homo sapiens) (UniProt P61073); experiment: Compound was tested for binding of the mAb (12G5) to the CChemokine receptor type 4 at 0.73 uM
[23] = target: T-cell surface glycoprotein CD4 (Homo sapiens) (UniProt P01730); experiment: Compound was tested for binding of the mAb (leu3a) to the CD4 receptor at 3.7 uM; how it was run: as §2
[24] = target: T-cell surface glycoprotein CD4 (Homo sapiens) (UniProt P01730); experiment: Compound was tested for binding of the mAb (leu3a) to the CD4 receptor at 0.15 uM; how it was run: as §2
[25] = target: C-X-C chemokine receptor type 4 (Homo sapiens) (UniProt P61073); experiment: Compound was tested for binding of the mAb (12G5) to the Chemokine receptor type 4 at 3.7 uM
[26] = target: C-X-C chemokine receptor type 4 (Homo sapiens) (UniProt P61073); experiment: Compound was tested for binding of the mAb (12G5) to the Chemokine receptor type 4 at 81 uM
[27] = target: C-X-C chemokine receptor type 4 (Homo sapiens) (UniProt P61073); experiment: Compound was tested for binding of the mAb (12G5) to the Chemokine receptor type 4at 3.2 uM
[28] = target: T-cell surface glycoprotein CD4 (Homo sapiens) (UniProt P01730); experiment: Compound was tested for binding of the mAb (leu3a) to the CD4 receptor at 0.13 uM; how it was run: as §2
[29] = target: C-X-C chemokine receptor type 4 (Homo sapiens) (UniProt P61073); experiment: Compound was tested for binding of the mAb (12G5) to the CXCR4 receptor at 18 uM

CC(C)CCCC(C)[C@H]1CC[C@H]2[C@@H]3CCC4C[C@@H](CCC=C(c5cc(Cl)c(OCc6cccc(C(=O)O)c6)c(C(=O)O)c5)c5cc(Cl)c(OCc6cccc(C(=O)O)c6)c(C(=O)O)c5)CC[C@]4(C)[C@H]3CC[C@]12C (stereo not given in full)
Cytotoxicity (MT4 [1]): 29 µM
EC50 (MT4 [2]; Homo sapiens, MT4): > 29 µM
EC50 (MT4 [3]; Homo sapiens, MT4): 2.2 µM
EC50 (CEM-SS [4]; Homo sapiens, CEM-SS): 5.7 µM
Cytotoxicity (CEM-SS [5]): >316 µM

CC(C)CCCC(C)[C@H]1CC[C@H]2[C@@H]3CCC4C[C@@H](CCC=C(c5cc(Cl)c(OCc6ccccc6C(=O)O)c(C(=O)O)c5)c5cc(Cl)c(OCc6ccccc6C(=O)O)c(C(=O)O)c5)CC[C@]4(C)[C@H]3CC[C@]12C (stereo not given in full)
Cytotoxicity (MT4 [1]): 37 µM
EC50 (MT4 [2]; Homo sapiens, MT4): > 37 µM
EC50 (MT4 [3]; Homo sapiens, MT4): > 37 µM
Cytotoxicity (CEM-SS [5]): >316 µM

CC(C)CCCC(C)[C@H]1CC[C@H]2[C@@H]3CCC4C[C@@H](CCC=C(c5cc(Cl)c(O)c(C(=O)O)c5)c5cc(Cl)c(O)c(C(=O)O)c5)CC[C@]4(C)[C@H]3CC[C@]12C (stereo not given in full)
Cytotoxicity (MT4 [1]): >125 µM
EC50 (MT4 [2]; Homo sapiens, MT4): 4 µM
EC50 (MT4 [3]; Homo sapiens, MT4): 3 µM
Cytotoxicity (CEM-SS [5]): >200 µM

CC(C)CCCC(C)[C@H]1CC[C@H]2[C@@H]3CCC4C[C@@H](CCC=C(c5cc(Cl)c(OCc6cccc(C(=O)[O-])c6)c(C(=O)[O-])c5)c5cc(Cl)c(OCc6cccc(C(=O)[O-])c6)c(C(=O)[O-])c5)CC[C@]4(C)[C@H]3CC[C@]12C.[Na+].[Na+].[Na+].[Na+] (stereo not given in full)
Cytotoxicity (MT4 [1]): 35 µM
EC50 (MT4 [2]; mt4): > 35 µM
EC50 (MT4 [3]; mt4): 2.4 µM
EC50 (CEM-SS [4]; cem-ss): 7.6 µM
Cytotoxicity (CEM-SS [5]): >316 µM

CC(C)CCCC(C)[C@H]1CC[C@H]2[C@@H]3CCC4C[C@@H](CCC=C(c5cc(Cl)c(OCc6ccccc6[N+](=O)[O-])c(C(=O)O)c5)c5cc(Cl)c(OCc6ccccc6[N+](=O)[O-])c(C(=O)O)c5)CC[C@]4(C)[C@H]3CC[C@]12C (stereo not given in full)
Cytotoxicity (MT4 [1]): 108 µM
EC50 (CEM-SS [6]): Not Active
Cytotoxicity (CEM-SS [5]): 66 µM

CC(C)CCCC(C)[C@H]1CC[C@H]2[C@@H]3CCC4C[C@@H](CCC=C(c5cc(Cl)c(OCc6ccc([N+](=O)[O-])cc6)c(C(=O)O)c5)c5cc(Cl)c(OCc6ccc([N+](=O)[O-])cc6)c(C(=O)O)c5)CC[C@]4(C)[C@H]3CC[C@]12C (stereo not given in full)
Cytotoxicity (MT4 [1]): 83 µM
EC50 (MT4 [2]; mt4): > 83 µM
EC50 (CEM-SS [6]): Not Active
EC50 (MT4 [3]; Homo sapiens, MT4): > 83 µM
Cytotoxicity (CEM-SS [5]): >316 µM

CC(C)CCCC(C)[C@H]1CC[C@H]2[C@@H]3CCC4C[C@@H](CCC=C(c5cc(Cl)c(OCc6ccccc6C(=O)[O-])c(C(=O)[O-])c5)c5cc(Cl)c(OCc6ccccc6C(=O)[O-])c(C(=O)[O-])c5)CC[C@]4(C)[C@H]3CC[C@]12C.[Na+].[Na+].[Na+].[Na+] (stereo not given in full)
Cytotoxicity (MT4 [1]): 52 µM
EC50 (MT4 [2]; mt4): > 52 µM
EC50 (MT4 [3]; mt4): 22.1 µM
EC50 (CEM-SS [4]; cem-ss): 17.9 µM
Cytotoxicity (CEM-SS [5]): >316 µM

CC(C)CCCC(C)[C@H]1CC[C@H]2[C@@H]3CCC4C[C@@H](CCC=C(c5cc(Cl)c(OCc6ccccc6[N+](=O)[O-])c(C(=O)[O-])c5)c5cc(Cl)c(OCc6ccccc6[N+](=O)[O-])c(C(=O)[O-])c5)CC[C@]4(C)[C@H]3CC[C@]12C.[Na+].[Na+] (stereo not given in full)
Cytotoxicity (MT4 [1]): 99 µM
EC50 (MT4 [2]; Homo sapiens, MT4): > 125 µM
EC50 (MT4 [3]; Homo sapiens, MT4): > 125 µM
EC50 (CEM-SS [4]; Homo sapiens, CEM-SS): 12.2 µM
Cytotoxicity (CEM-SS [5]): >316 µM

CC(C)CCCC(C)[C@H]1CC[C@H]2[C@@H]3CCC4C[C@@H](CCC=C(c5cc(Cl)c(OCc6ccc([N+](=O)[O-])cc6)c(C(=O)[O-])c5)c5cc(Cl)c(OCc6ccc([N+](=O)[O-])cc6)c(C(=O)[O-])c5)CC[C@]4(C)[C@H]3CC[C@]12C.[Na+].[Na+] (stereo not given in full)
Cytotoxicity (MT4 [1]): >125 µM
EC50 (MT4 [2]; mt4): 33 µM
EC50 (MT4 [3]; mt4): 80 µM
EC50 (CEM-SS [4]; Homo sapiens, CEM-SS): 78.2 µM
Cytotoxicity (CEM-SS [5]): >316 µM

CC(C)CCCC(C)[C@H]1CC[C@H]2[C@@H]3CCC4C[C@@H](CCC=C(c5cc(Cl)c(OCc6cccc([N+](=O)[O-])c6)c(C(=O)[O-])c5)c5cc(Cl)c(OCc6cccc([N+](=O)[O-])c6)c(C(=O)[O-])c5)CC[C@]4(C)[C@H]3CC[C@]12C.[Na+].[Na+] (stereo not given in full)
Cytotoxicity (MT4 [1]): >125 µM
EC50 (MT4 [2]; mt4): 29 µM
EC50 (MT4 [3]; mt4): 48 µM
EC50 (CEM-SS [4]; Homo sapiens, CEM-SS): 21.5 µM
Cytotoxicity (CEM-SS [5]): >316 µM

CC(C)CCCC(C)[C@H]1CC[C@H]2[C@@H]3CCC4C[C@@H](CCC=C(c5cc(Cl)c(OCc6ccc(C(=O)O)cc6)c(C(=O)O)c5)c5cc(Cl)c(OCc6ccc(C(=O)O)cc6)c(C(=O)O)c5)CC[C@]4(C)[C@H]3CC[C@]12C (stereo not given in full)
Positive cells [7]: 3.2%
inhibition [7]: 99%
Positive cells [8]: 1.2%
inhibition [8]: 100%
Positive cells [9]: 99.8%
Positive cells [10]: 2.1%
inhibition [10]: 100%
Positive cells [11]: 1.2%
inhibition [11]: 100%
inhibition [12]: 0%
Positive cells [13]: 99.2%
inhibition [13]: 0%
Positive cells [14]: 99.8%
inhibition [14]: 0%
Positive cells [15]: 1.4%
inhibition [15]: 100%
Positive cells [16]: 99.9%
inhibition [16]: 0%
Positive cells [17]: 99.1%
inhibition [17]: 4%
Positive cells [18]: 99.1%
inhibition [18]: 0%
Positive cells [19]: 99.9%
inhibition [19]: 0%
inhibition [20]: 0%
Positive cells [21]: 99.9%
Positive cells [22]: 99.3%
Positive cells [23]: 7.8%
inhibition [23]: 94%
Positive cells [24]: 99.9%
inhibition [24]: 0%
Positive cells [25]: 99.4%
inhibition [25]: 0%
Positive cells [26]: 99.8%
inhibition [26]: 0%
inhibition [27]: 0%
Positive cells [28]: 99.8%
inhibition [28]: 0%
inhibition [29]: 0%

CC(C)CCCC(C)[C@H]1CC[C@H]2[C@@H]3CCC4C[C@@H](CCC=C(c5cc(Cl)c(OCc6cccc([N+](=O)[O-])c6)c(C(=O)O)c5)c5cc(Cl)c(OCc6cccc([N+](=O)[O-])c6)c(C(=O)O)c5)CC[C@]4(C)[C@H]3CC[C@]12C (stereo not given in full)
Cytotoxicity (MT4 [1]): 97 µM
EC50 (MT4 [2]; mt4): > 125 µM
EC50 (CEM-SS [6]): Not Active
EC50 (MT4 [3]; mt4): > 125 µM
Cytotoxicity (CEM-SS [5]): 16 µM
